The results in this text go back to ChEMBL document CHEMBL1127640, “Synthesis and evaluation of 7 alpha-iodo-5 alpha-dihydrotestosterone as a potential radioligand for androgen receptor” (J Med Chem, 1994).

Assay [1] deals with T1, Progesterone receptor (Homo sapiens) (UniProt P06401).
T1 sequence (whole entry): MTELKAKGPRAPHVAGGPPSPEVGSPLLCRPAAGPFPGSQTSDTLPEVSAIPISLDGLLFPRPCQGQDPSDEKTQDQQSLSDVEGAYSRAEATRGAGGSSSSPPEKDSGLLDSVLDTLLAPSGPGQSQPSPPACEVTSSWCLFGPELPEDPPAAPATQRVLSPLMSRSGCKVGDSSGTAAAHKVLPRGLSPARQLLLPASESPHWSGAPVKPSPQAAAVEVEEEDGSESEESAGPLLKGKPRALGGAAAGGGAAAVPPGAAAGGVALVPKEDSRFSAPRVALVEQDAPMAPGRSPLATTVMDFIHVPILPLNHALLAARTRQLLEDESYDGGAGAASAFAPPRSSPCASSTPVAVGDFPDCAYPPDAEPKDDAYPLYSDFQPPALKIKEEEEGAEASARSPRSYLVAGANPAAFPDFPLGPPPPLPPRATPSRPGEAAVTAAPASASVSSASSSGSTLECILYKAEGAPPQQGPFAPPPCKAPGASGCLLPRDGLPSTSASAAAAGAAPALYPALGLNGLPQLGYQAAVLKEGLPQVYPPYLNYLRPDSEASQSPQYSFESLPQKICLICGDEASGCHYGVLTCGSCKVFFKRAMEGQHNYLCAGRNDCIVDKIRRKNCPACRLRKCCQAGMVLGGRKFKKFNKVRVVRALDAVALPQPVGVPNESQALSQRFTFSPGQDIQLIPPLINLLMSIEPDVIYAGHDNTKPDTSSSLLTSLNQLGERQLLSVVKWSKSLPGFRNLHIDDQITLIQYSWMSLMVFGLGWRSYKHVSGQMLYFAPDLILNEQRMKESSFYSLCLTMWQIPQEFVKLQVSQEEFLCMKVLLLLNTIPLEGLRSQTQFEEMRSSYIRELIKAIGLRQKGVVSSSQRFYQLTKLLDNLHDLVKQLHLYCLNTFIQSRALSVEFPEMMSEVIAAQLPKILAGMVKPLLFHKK
The experiment in a line: Relative binding affinity for progesterone receptor in MCF-7 cell cytosol extract.

The species entered for assay [2] is Rattus norvegicus. Briefly: Relative binding affinity for progesterone receptor in rat uterine cytosol extract. The note with it: Uterus. The gist of the method: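 Tissue homogenized in molybdate-free TEGT buffer, and cytosol (105000g supernatant) used at 0.8–1.2 mg/mL protein. Incubation was 20 h at 4 °C with 1.0 nM [3H]R5020 (final) over a competitor range. Bound/free separated on Sephadex LH-20, then scintillation counting.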

In the case of `CC(=O)[C@H]1CC[C@H]2[C@@H]3CCC4=CC(=O)CC[C@]4(C)[C@H]3CC[C@]12C`, the Binding in assay [1] and in assay [2] was 100% in each case.

For the molecule `C[C@]1(O)CC[C@H]2[C@@H]3CCC4=CC(=O)CCC4=C3C=C[C@@]21C`, the Binding is 98% in assay [1] and 142% in assay [2].

Take `CC12CC[C@H]3[C@@H]([C@H](I)C[C@H]4CC(=O)CCC43C)[C@@H]1CCC2O` (some centres not stated): the Binding in assay [1] is 0.239%; in assay [2], 1.12%.

As to `C[C@]12CC[C@H]3[C@@H](CCC4=CC(=O)CC[C@@]43C)[C@@H]1CC[C@@H]2O`, the values for the Binding in assay [1] and in assay [2] were 0.112% and 1.55%, respectively.

Turning to `C[C@]12CCC(=O)C[C@@H]1CC[C@@H]1[C@@H]2CC[C@]2(C)[C@@H](O)CC[C@@H]12`, the values for the Binding in assay [1] and in assay [2] were 0.205% and 1.26%, respectively.

Consider `C[C@@H]1CC2=CC(=O)CCC2[C@H]2CC[C@@]3(C)[C@@H](CC[C@@]3(O)/C=C/I)[C@H]12` (some centres not stated), for which the Binding in assay [1] was found to be 9.84%; in assay [2], 12.3%.
